The values that follow come from PMC10155261 (European journal of medicinal chemistry, 2022).

Series [1] can be described thus: Bidirectional MDCK-MDR1 permeability. The class given is in vitro ADME. Conditions: dog. The essentials: (§1)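 MDCK-mdr1 cells (passage 5) were grown on polycarbonate Transwell supports for 3 days and rinsed with warm HBSS. They were pre-incubated 30 min at 37 °C in HBSS with 10 mM HEPES and 0.25% BSA, pH 7.4, then TEER was measured. Test compound at 10 μM went to the apical donor (A-to-B) or basolateral donor (B-to-A) side, at 37 °C with light agitation. Receiver was sampled at 30, 60 and 90 min and analysed by LC-MS/MS. Papp came from dQ/dt, area 1.12 cm2 and initial donor concentration. Atenolol and propranolol were references.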

A further series deals with P-glycoprotein (MDR1). In words: Bidirectional MDCK-MDR1 permeability. Particulars: dog, MDCK-MDR1, pH 7.4. It counts as in vitro ADME. The essentials: as §1
The target in series [2] is T1, hLPA5 (Homo sapiens, UniProt Q9H1C0). In words: LPA5 TR-FRET Lance Ultra cAMP assay. It counts as cell-based. Particulars: cAMP assay. (In general: TR-FRET usually uses a lanthanide donor and a delayed reading to cut background.)
T1 sequence (Q9H1C0 whole entry): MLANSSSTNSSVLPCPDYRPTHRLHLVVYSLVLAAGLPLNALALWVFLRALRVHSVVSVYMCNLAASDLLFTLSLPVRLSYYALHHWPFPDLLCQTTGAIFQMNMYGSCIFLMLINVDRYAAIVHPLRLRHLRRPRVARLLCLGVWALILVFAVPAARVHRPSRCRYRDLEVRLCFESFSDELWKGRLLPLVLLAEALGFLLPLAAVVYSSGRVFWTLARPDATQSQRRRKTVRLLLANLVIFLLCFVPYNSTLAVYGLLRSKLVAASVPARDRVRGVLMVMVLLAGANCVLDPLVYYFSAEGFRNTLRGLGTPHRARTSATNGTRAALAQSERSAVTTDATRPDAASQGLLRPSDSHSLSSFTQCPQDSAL
A short description of the next series: Plasma protein binding. It counts as in vitro ADME. Conditions: rat. The essentials: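 Equilibrium dialysis: test compound or controls at 1 μM in rat plasma, in triplicate, against buffer across a 12–14K MWCO cellulose membrane. Incubation ran 6 h at 37 °C with light agitation to equilibrium. Plasma and buffer were extracted with cold acetonitrile/methanol (1:1) and quantified by LC-MS/MS against standard curves. Acebutolol (low-bound) and warfarin (high-bound) served as controls.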

Series [3] has as its system CFA-induced nociceptive hypersensitivity in rats. Put plainly: CFA-induced inflammatory pain model, von Frey mechanical nociception. The class given is in vivo, Sprague-Dawley rats. Conditions: i.p.
The test system of series [4] is fentanyl-induced mechanical hypersensitivity in rats. In words: Fentanyl. Particulars: i.p. It counts as in vivo.
The subject of another series is LPA1–LPA4 receptors. In words: LPA1–LPA3 calcium mobilization. It counts as cell-based. Conditions: 10 μM in Ca2+ for LPA1–LPA3 and cAMP for LPA4. The essentials:
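Selectivity was tested with test compound at 10 μM. LPA1–LPA3 calcium mobilization was run externally in CHO cells over-expressing each receptor, under the provider's protocols. LPA4 was a TR-FRET cAMP assay in LPA4-overexpressing CHO cells, following the LPA5 cAMP method but against 250 nM hexadecyl LPA 16:0 (EC80).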
On the technique in general: A change in cytosolic calcium serves as a functional read-out for many receptors and channels.

For series [5], the system named is locomotor activity in rats. Put plainly: Locomotor activity. It counts as in vivo. Conditions: 17.8 mg/kg i.p., 60 min pretreatment, P > 0.05.
In series [6] the test system is CCI-induced mechanical allodynia in rats. In words: Chronic constriction injury. It counts as in vivo, Sprague-Dawley rats. Conditions: i.p., 17.8 mg/kg.
The target of series [7] is T1, hLPA5. In words: LPA5 calcium mobilization assay. It counts as cell-based. Conditions: calcium assay. The essentials: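 RH7777-hLPA5 cells were plated on poly-D-lysine at 20,000 cells/well in 0.2% FBS medium for 18–20 h at 37 °C. They were loaded 45 min with Calcium 5 dye in HBSS, 20 mM HEPES and 2.5 mM probenecid, pH 7.4. Eight test-compound concentrations were pre-incubated for 15 min at 37 °C, then hexadecyl LPA 16:0 EC80 (30 nM) was added at 10 s. Fluorescence (485/525 nm) was read every 1 s for 90 s. IC50 came from a three-parameter logistic fit of RFU. Duplicate determinations; two or at least three independent experiments.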

Series [8] concerns >50 GPCRs (NIMH Psychoactive Drug Screening Program panel). In words: NIMH PDSP radioligand binding panel. Particulars: < 50% inhibition at 10 μM or pKi ≤ 6.
The target of the next series is dopamine D3 (Homo sapiens, UniProt P35462). In words: NIMH PDSP radioligand binding, D3.
dopamine D3, sequence (P35462 whole entry): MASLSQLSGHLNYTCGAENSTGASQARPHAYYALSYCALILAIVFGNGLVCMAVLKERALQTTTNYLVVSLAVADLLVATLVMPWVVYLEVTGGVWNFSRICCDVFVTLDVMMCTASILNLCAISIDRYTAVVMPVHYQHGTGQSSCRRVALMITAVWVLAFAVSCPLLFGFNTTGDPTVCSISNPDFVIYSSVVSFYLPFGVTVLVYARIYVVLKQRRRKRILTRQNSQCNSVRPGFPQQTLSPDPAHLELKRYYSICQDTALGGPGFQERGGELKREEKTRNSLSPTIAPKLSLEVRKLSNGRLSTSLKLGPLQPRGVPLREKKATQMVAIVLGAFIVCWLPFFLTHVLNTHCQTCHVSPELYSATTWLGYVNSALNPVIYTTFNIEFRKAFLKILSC
Series [9] can be described thus: Metabolic stability in rat liver microsomes. The class given is in vitro ADME. Conditions: pH 7.4. The essentials: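 Rat liver microsomes (0.5 mg/mL protein) were used in 100 mM potassium phosphate, pH 7.4, at 37 °C, with NADPH at 1 mM final. Samples were taken at 0, 5, 15, 30 and 45 min and quenched 1:1 in cold acetonitrile containing labetalol and glyburide. Parent was measured by LC-MS/MS, and half-life and in vitro clearance were calculated. Two independent experiments in duplicate.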

Molecules are shown by their SMILES.

For orientation: Papp A→B means the apparent permeability from the apical to the basolateral side of a cell layer. Lower therefore signals poor permeation. Broadly, the Papp B→A is the apparent permeability from the basolateral to the apical side of a cell layer. A word on the efflux ratio: it is the permeability from basolateral to apical divided by that in the opposite direction, in the common usage. What is called fraction unbound is free concentration divided by total concentration. Lower therefore signals little free substance. The Ki is a dissociation constant, usually derived from enzyme kinetics or from competition with a known ligand. Higher therefore signals a looser hold on the target. Broadly, the CLint scaled is a measure of how fast metabolising enzymes remove a compound, apart from limits set by blood flow. High values mean rapid turnover, low ones slow turnover. Regarding `C#CC1CCN(C(=O)c2cn(-c3ccc4scc(C)c4c3)c(=O)c3cc(OC)c(OC)cc23)CC1` [Compound 66, 4-(4-Ethynylpiperidine-1-carbonyl)-6,7-dimethoxy-2-(3-methylbenzo[b]thiophen-5-yl)isoquinoli-n-1(2H)-one], in series [1] (MDCK-MDR1, pH 7.4), the Papp A→B at 90 min, 10 μM is 30.4 ×10⁻⁶ cm/s. Further, the Papp B→A at 90 min, 10 μM in series [1] (MDCK-MDR1, pH 7.4, Papp (B-to-A), MDCK-MDR1 Transwell, 10 μM) came out at 38.7 ×10⁻⁶ cm/s. For the same compound, the efflux ratio at 90 min, 10 μM with P-glycoprotein (MDR1) was below 2.5. Besides, the “fold less potent than 2” value on hLPA5 [2] is 1.7 fold. The fraction unbound at 6 h, 1 μM in the series “Plasma protein binding” worked out at 0.01. Also, the “effect on CFA-induced nociceptive hypersensitivity” value in series [3] (17.8 mg/kg) is given as “markedly alleviated nociceptive hypersensitivity”. The “duration of effect in CFA model” value in series [3] (65 and 66 at 17.8 mg/kg, 2 at 32 mg/kg) is recorded as ~ 5 h. In [4], the “dose achieving statistical significance in OIH model” value was found to be 5.6 mg/kg; the “effect on fentanyl-induced mechanical hypersensitivity (OIH)” value was “dose-dependently and significantly mitigated this mechanical hypersensitivity”. In addition, the “LPA1–LPA4 inhibition” value in the series with LPA1–LPA4 receptors is reported as below 50%. Also, in series [5], the “effect on locomotor activity” value is “did not have any measurable effect on the locomotor activity”. Also, in [6], the “effect on CCI-induced mechanical allodynia” value was “completely reversed this hypersensitivity condition”. For the same compound, the “fold more potent than the 4-fluoro analog 65” value at hLPA5 [7] amounted to 2 fold. Also, the “affinity for panel receptors” value in [8] was “no significant affinity for most of the receptors”. Affinity at dopamine D3 was put at a Ki of 380 nM. Besides, the CLint scaled at 0.75 h in series [9] was found to be 74.7 mL/min/kg.
